Assay results of several laboratories.
Lines come from different studies, so protocols differ.
DHODH: Dihydroorotate dehydrogenase (quinone), mitochondrial (DHODH, Homo sapiens, UniProt Q02127)
SCTR: Secretin receptor (SCTR, Homo sapiens, UniProt P47872)
PIK3CG: Phosphatidylinositol 4,5-bisphosphate 3-kinase catalytic subunit gamma isoform (PIK3CG, Homo sapiens, UniProt P48736)
SHMT2: Serine hydroxymethyltransferase, mitochondrial (SHMT2, Homo sapiens, UniProt P34897)

`CCn1cc(C2CC2)c2c(CN3CCC(F)(F)C(C)(C)C3)n(C)nc2c1=O` has an IC50 of > 100000 nM (DHODH; enzyme activity, inhibitor, absorbance).
For `CC1=NN(/C(=N/c2nnc(C)s2)Nc2ccc(C)c(C)c2)C(c2ccc(-c3ccccc3)cc2)S1` (centres unmarked), the EC50 was 700 nM (SCTR; cAMP, agonist, TR-FRET).
The IC50 of `Cc1nc(N(C)c2ccc3c(c2)/C(=C/c2ccccc2Cl)C(=O)N3C)c2ccccc2n1` is reported as 105 nM (PIK3CG; enzyme activity, inhibitor, ADP detection).
The EC50 of `Cc1ccc(N/C(=N\c2nnc(C(C)(C)C)s2)N2N=C(C(C)(C)C)SC2c2cc(F)c(F)c(F)c2)cc1C` (centres unmarked) is reported as > 50000 nM (SCTR; cAMP, agonist, TR-FRET).
With `CNC[C@H](O)c1cccc(O)c1` the EC50 was 17.4 nM (Alpha-1D adrenergic receptor (ADRA1D, Homo sapiens, UniProt P25100); calcium signal, agonist).
For `Cc1cc([C@@H](C)Nc2ccccc2C(=O)O)c2nc(N3CCC(F)(F)CC3)c(C#N)c(=O)n2c1`, the IC50 was > 10000 nM (PIK3CG; enzyme activity, inhibitor, ADP detection).
The IC50 of `COc1cc2ncnc(N(C)c3ccc4c(c3)/C(=C/c3cccc(Cl)c3)C(=O)N4C)c2cc1OC` is reported as 118 nM (PIK3CG; enzyme activity, inhibitor, ADP detection).
The IC50 of `Cc1noc(C)c1-c1cc(Cl)c(Nc2ccccc2C(=O)O)c(Cl)c1` is reported as 1400 nM (DHODH; enzyme activity, inhibitor, absorbance).
`COc1cc2ncnc(Nc3ccc4c(c3)/C(=C/c3cccc(Cl)c3)C(=O)N4C)c2cc1OC` gave an IC50 of 197 nM (PIK3CG; enzyme activity, inhibitor, ADP detection).
The EC50 of `CC1=NN(/C(=N/c2nnc(C)s2)Nc2ccc(C)c(C)c2)C(c2ccc(-c3cccc(C(F)(F)F)c3)cc2)S1` (centres unmarked) is reported as 500 nM (SCTR; cAMP, agonist, TR-FRET).
For `COc1cc2ncnc(Nc3ccc4c(c3)/C(=C/c3ccccc3)C(=O)N4C)c2cc1OC`, the IC50 was 194 nM (PIK3CG; enzyme activity, inhibitor, ADP detection).
`CC[C@@](O)(c1cnc(C(F)(F)F)c(Cl)c1)c1c2ncn(C3CC3)c(=O)c2nn1C` has an IC50 of 4000 to 6000 nM (DHODH; enzyme activity, inhibitor, absorbance).
The Kd of `CN[C@H]1CC[C@@H](c2ccc(Cl)c(Cl)c2)c2ccccc21` is reported as 12000 nM (SHMT2; binding, MST).
The IC50 of `CCn1ccc2c(Cc3ccc(C(F)(F)F)nc3)n(C)nc2c1=O` is reported as > 100000 nM (DHODH; enzyme activity, inhibitor, absorbance).
The Kd of `NC(=O)c1cccc(C#CCN(CC[C@H](N)C(=O)O)C[C@H]2O[C@@H](n3cnc4c(N)ncnc43)[C@H](O)[C@@H]2O)c1` is reported as 66000 nM (SHMT2; binding, MST).
`Cc1nc(Nc2ccc3c(c2)/C(=C/c2ccccc2)C(=O)N3C)c2ccccc2n1` has an IC50 of 113 nM (PIK3CG; enzyme activity, inhibitor, ADP detection).
`Cc1c(C(=O)OC2CC2)nn(C)c1Cc1ccc(C(F)(F)F)nc1` gave an IC50 of > 100000 nM (DHODH; enzyme activity, inhibitor).
